Data as given in ChEMBL document CHEMBL2390857 (J Med Chem, 2013).
The source made the active and inactive calls. The calls are words filed in the database; no cut-off is given here.

Key:
LNCaP [1] = assay: Down regulation of AR protein expression in human LNCAP cells at 15 uM after 24 hrs by Western blotting analysis; format: functional, cell-based
How it was run: (§1)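 LNCaP cells exposed to 15 μM compound for 24 h. Whole-cell lysates made in RIPA buffer with protease and phosphatase inhibitors, protein measured by Bradford, run on SDS-PAGE and transferred to nitrocellulose. AR probed, bands detected by chemiluminescence and normalized to β-actin by densitometry. Blots run in duplicate or triplicate.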

[2] = Down regulation of truncated AR-3 expression in human CWR22Rv1 by Western blotting analysis; format: functional; settings: CWR22R
How it was run: (§2)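 CWR22Rv1 cells, which carry endogenous splice variant AR-3, exposed to 15 μM compound for 24 h. Lysates prepared in RIPA buffer with inhibitors and separated by SDS-PAGE. Full-length AR and AR-3 detected with specific antibodies by chemiluminescence, normalized to β-actin. Blots done in duplicate or triplicate.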

[3] = Down regulation of full length AR expression in human CWR22Rv1 by Western blotting analysis; format: functional; settings: CWR22R; how it was run: as §2
LNCaP [4] = assay: Induction of apoptosis in human LNCAP cells assessed as induction of PARP cleavage; format: functional, cell-based
CWR22R = assay: Induction of apoptosis in human CWR22Rv1 cells assessed as induction of PARP cleavage; format: functional, cell-based
LNCaP [5] = assay: Cytotoxicity against human LNCAP cells after 7 days by MTT assay; format: functional; settings: 168 h
[6] = molecular target: T1, Steroid 17-alpha-hydroxylase/17,20 lyase (Homo sapiens, UniProt P05093); assay: Inhibition of human truncated CYP17A1 expressed in Escherichia coli
T1 sequence (P05093 whole entry): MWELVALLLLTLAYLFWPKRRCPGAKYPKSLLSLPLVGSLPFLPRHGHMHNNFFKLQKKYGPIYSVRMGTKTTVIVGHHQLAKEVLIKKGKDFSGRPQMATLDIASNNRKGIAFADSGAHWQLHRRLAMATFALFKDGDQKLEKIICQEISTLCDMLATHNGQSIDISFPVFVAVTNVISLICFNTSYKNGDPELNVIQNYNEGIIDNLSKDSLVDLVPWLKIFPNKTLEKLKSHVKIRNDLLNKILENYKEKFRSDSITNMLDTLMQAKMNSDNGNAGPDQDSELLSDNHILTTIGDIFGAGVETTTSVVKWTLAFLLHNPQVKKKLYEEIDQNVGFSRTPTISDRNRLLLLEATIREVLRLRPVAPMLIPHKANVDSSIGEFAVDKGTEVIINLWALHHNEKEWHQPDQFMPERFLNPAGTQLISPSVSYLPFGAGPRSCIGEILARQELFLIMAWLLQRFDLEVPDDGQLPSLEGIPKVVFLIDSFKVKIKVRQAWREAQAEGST
How it was run: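 Purified truncated human CYP17A1 (CYP171dH), expressed in E. coli, assayed for 17α-hydroxylase activity following a previously reported procedure. […] Reference CYP17 inhibitors were run in the same system as positive controls.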

LNCaP [7] = assay: Upregulation of AR protein expression in human LNCAP cells at 15 uM after 24 hrs by Western blotting analysis; format: functional, cell-based; how it was run: as §1
LNCaP [8] = assay: Down regulation of AR protein expression in human LNCAP cells at 5 uM after 48 hrs by DAPI staining-based immunocytochemical analysis; format: functional, cell-based
How it was run: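 LNCaP cells on chamber slides (0.025 × 10^6 per well) for 12 h, then 5 μM compound for 48 h. Fixed in 3.7% formaldehyde, permeabilized with 0.25% Triton, blocked in 5% BSA/0.5% NP40. Anti-AR (1:600) applied overnight, then Alexa Fluor 488 anti-rabbit IgG (1:1000) for 1 h, DAPI nuclear counterstain. Imaged by fluorescence microscopy.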

[9] = molecular target: T2, Androgen receptor (Homo sapiens) (UniProt P10275); assay: Displacement of [3H]R1881 from AR in human LNCaP cells at 30 uM after 2 hrs by scintillation counting analysis; format: cell-based
T2 sequence (whole entry): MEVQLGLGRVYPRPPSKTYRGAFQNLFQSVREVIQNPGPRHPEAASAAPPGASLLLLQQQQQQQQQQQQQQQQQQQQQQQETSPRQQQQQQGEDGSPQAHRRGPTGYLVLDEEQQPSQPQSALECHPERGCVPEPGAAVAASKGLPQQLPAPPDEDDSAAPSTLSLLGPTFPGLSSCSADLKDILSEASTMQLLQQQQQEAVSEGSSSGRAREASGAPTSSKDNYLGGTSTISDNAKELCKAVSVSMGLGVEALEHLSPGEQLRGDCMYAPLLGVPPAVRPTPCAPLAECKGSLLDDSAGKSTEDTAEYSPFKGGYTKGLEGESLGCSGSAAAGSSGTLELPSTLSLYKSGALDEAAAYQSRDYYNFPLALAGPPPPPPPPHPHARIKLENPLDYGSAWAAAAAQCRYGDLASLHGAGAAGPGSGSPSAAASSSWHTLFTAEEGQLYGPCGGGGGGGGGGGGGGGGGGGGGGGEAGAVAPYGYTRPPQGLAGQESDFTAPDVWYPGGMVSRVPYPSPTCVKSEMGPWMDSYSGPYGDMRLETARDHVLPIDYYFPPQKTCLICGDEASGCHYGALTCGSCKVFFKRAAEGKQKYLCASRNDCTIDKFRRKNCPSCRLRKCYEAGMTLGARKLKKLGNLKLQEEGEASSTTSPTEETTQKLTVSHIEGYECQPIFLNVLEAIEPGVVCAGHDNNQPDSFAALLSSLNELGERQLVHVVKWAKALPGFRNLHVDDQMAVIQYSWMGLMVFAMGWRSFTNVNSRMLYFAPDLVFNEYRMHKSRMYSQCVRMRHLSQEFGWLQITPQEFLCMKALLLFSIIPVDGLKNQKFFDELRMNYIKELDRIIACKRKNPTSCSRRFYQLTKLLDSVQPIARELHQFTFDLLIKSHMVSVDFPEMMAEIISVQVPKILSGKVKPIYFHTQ
How it was run: (§3)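 Whole-cell competitive binding in LNCaP cells plated on poly-L-lysine-coated wells (2–3 × 10^5 per well) in steroid-free medium. […] Incubated 2 h at 37 °C, washed, solubilized in SDS/glycerol DPBS, radioactivity counted by scintillation.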

[10] = molecular target: T2, Androgen receptor (Homo sapiens); assay: Displacement of [3H]R1881 from AR in human LNCaP cells at 0.1 nM to 30000 nM after 2 hrs by scintillation counting analysis; format: cell-based; how it was run: as §3

SMILES: C[C@]12CCC(=O)C=C1CC[C@@H]1[C@@H]2CC[C@]2(C)C(n3cnc4ccccc43)=CC[C@@H]12
- Activity (LNCaP [1]): Active
- Activity [2]: Active
- Activity [3]: Active
- Activity (LNCaP [4]): Active
- Activity (CWR22R): Active
- GI50 (LNCaP [5]): 2.64 µM

SMILES: C[C@]12CC[C@H](O)CC1C=C[C@@H]1[C@@H]2CC[C@]2(C)C(c3cccnc3)=CC[C@@H]12 (some centres not stated)
- IC50 [6]: 0.206 µM
- GI50 (LNCaP [5]): 1.97 µM

SMILES: C[C@]12CC[C@H](OS(C)(=O)=O)CC1=CC[C@@H]1[C@@H]2CC[C@]2(C)C(n3cnc4ccccc43)=CC[C@@H]12
- GI50 (LNCaP [5]): 42.1 µM

SMILES: C[C@]12CC[C@H](OC(=O)C3CC=CCC3C(=O)O)CC1=CC[C@@H]1[C@@H]2CC[C@]2(C)C(n3cnc4ccccc43)=CC[C@@H]12 (some centres not stated)
- GI50 (LNCaP [5]): 8.22 µM

SMILES: CC1(O)C=C2CC[C@@H]3[C@H](CC[C@]4(C)C(n5cnc6ccccc65)=CC[C@@H]34)[C@@]2(C)CC1 (mixture of isomers)
- GI50 (LNCaP [5]): 13.3 µM

SMILES: C[C@]12CC[C@H](O)CC1=CC[C@@H]1[C@@H]2CC[C@]2(C)C(n3cnc4cc5ccccc5cc43)=CC[C@@H]12
- Activity (LNCaP [7]): Active
- GI50 (LNCaP [5]): 37.1 µM

SMILES: C[C@]12CC[C@H](OC(=O)n3cncn3)CC1=CC[C@@H]1[C@@H]2CC[C@]2(C)C(n3cnc4ccccc43)=CC[C@@H]12
- Activity (LNCaP [7]): Active
- GI50 (LNCaP [5]): 6.67 µM

SMILES: C[C@]12CC[C@H](O)CC1=CC[C@@H]1[C@@H]2CC[C@]2(C)C(n3cnc4ccccc43)=CC[C@@H]12 [GALETERONE]
- Activity (LNCaP [1]): Active
- Activity (LNCaP [8]): Active
- Activity [2]: Active
- Activity [3]: Active
- Activity (LNCaP [4]): Active
- Activity (CWR22R): Active
- GI50 (LNCaP [5]): 3.35 µM

SMILES: CNC(=O)c1ccc(N2C(=S)N(c3ccc(C#N)c(C(F)(F)F)c3)C(=O)C2(C)C)cc1F
- Activity [2]: inactive
- Activity [3]: inactive

SMILES: C[C@]12CC[C@H](O)CC1=CC[C@@H]1[C@@H]2CC[C@]2(C)C(n3cnc4c(Cl)ncnc43)=CC[C@@H]12
- GI50 (LNCaP [5]): 13.5 µM

SMILES: Cc1nccn1C(=O)O[C@H]1CC[C@@]2(C)C(=CC[C@@H]3[C@@H]2CC[C@]2(C)C(n4cnc5ccccc54)=CC[C@@H]32)C1
- Activity (LNCaP [1]): Active
- Activity (LNCaP [4]): Active
- Activity (CWR22R): Active
- GI50 (LNCaP [5]): 5.34 µM

SMILES: C[C@]12CC/C(=N\O)C=C1CC[C@@H]1[C@@H]2CC[C@]2(C)C(n3cnc4ccccc43)=CC[C@@H]12
- GI50 (LNCaP [5]): 2.03 µM

SMILES: CO/N=C1/C=C2CC[C@@H]3[C@H](CC[C@]4(C)C(n5cnc6ccccc65)=CC[C@@H]34)[C@@]2(C)CC1 (mixture of isomers)
- GI50 (LNCaP [5]): 3.38 µM

SMILES: C[C@]12CC[C@H](O)CC1=CC[C@@H]1[C@@H]2CC[C@]2(C)C(n3cnc4ccccc43)=C(CNc3ccccc3)C[C@@H]12
- GI50 (LNCaP [5]): 22.1 µM

SMILES: C[C@]12CC[C@H](OC(=O)Cc3cccc(CC(=O)O)c3)CC1=CC[C@@H]1[C@@H]2CC[C@]2(C)C(n3cnc4ccccc43)=CC[C@@H]12
- GI50 (LNCaP [5]): 7.78 µM

SMILES: C[C@]12CC[C@H](OC(=O)COCC(=O)O)CC1=CC[C@@H]1[C@@H]2CC[C@]2(C)C(n3cnc4ccccc43)=CC[C@@H]12
- GI50 (LNCaP [5]): 9.13 µM

SMILES: Cc1ccc(S(=O)(=O)O[C@H]2CC[C@@]3(C)C(=CC[C@@H]4[C@@H]3CC[C@]3(C)C(n5cnc6ccccc65)=CC[C@@H]43)C2)cc1
- GI50 (LNCaP [5]): 47.2 µM

SMILES: C[C@]12CC[C@H](OC(=O)n3ccnc3)CC1=CC[C@@H]1[C@@H]2CC[C@]2(C)C(n3cnc4ccccc43)=CC[C@@H]12
- Activity [9]: 20%
- Activity (LNCaP [1]): Active
- Activity (LNCaP [8]): Active
- Activity [2]: Active
- Activity [3]: Active
- Activity (LNCaP [4]): Active
- Activity (CWR22R): Active
- GI50 (LNCaP [5]): 0.87 µM

SMILES: C[C@]12CC[C@H](O)CC1=CC[C@@H]1[C@@H]2CC[C@]2(C)C(n3ccc4ccccc43)=CC[C@@H]12
- inhibition [10]: Active
- Activity (LNCaP [7]): Active
- GI50 (LNCaP [5]): > 100 µM

SMILES: COc1ccc2ncn(C3=CC[C@H]4[C@@H]5CC=C6C[C@@H](O)CC[C@]6(C)[C@H]5CC[C@]34C)c2c1
- GI50 (LNCaP [5]): 4.26 µM

SMILES: COc1ccc(NCC2=C(n3cnc4ccccc43)[C@@]3(C)CC[C@H]4[C@@H](CC=C5C[C@@H](O)CC[C@@]54C)[C@@H]3C2)cc1OC
- Activity [2]: Active
- Activity [3]: Active
- GI50 (LNCaP [5]): > 100 µM

SMILES: CC(C)CCNCC1=C(n2cnc3ccccc32)[C@@]2(C)CC[C@H]3[C@@H](CC=C4C[C@@H](O)CC[C@@]43C)[C@@H]2C1
- GI50 (LNCaP [5]): 18.3 µM

SMILES: C[C@]12CC[C@H](O)CC1=CC[C@@H]1[C@@H]2CC[C@]2(C)C(n3c(Cl)nc4ccccc43)=CC[C@@H]12
- GI50 (LNCaP [5]): 10.1 µM

SMILES: C[C@]12CC/C(=N/O)C=C1CC[C@@H]1[C@@H]2CC[C@]2(C)C(n3cnc4ccccc43)=CC[C@@H]12
- GI50 (LNCaP [5]): 1.95 µM

SMILES: C[C@]12CC/C(=N\OCc3ccccc3)C=C1CC[C@@H]1[C@@H]2CC[C@]2(C)C(n3cnc4ccccc43)=CC[C@@H]12 (mixture of isomers)
- GI50 (LNCaP [5]): 5.57 µM

SMILES: Cc1cc2ncn(C3=CC[C@H]4[C@@H]5CC=C6C[C@@H](O)CC[C@]6(C)[C@H]5CC[C@]34C)c2cc1C
- Activity (LNCaP [7]): Active
- GI50 (LNCaP [5]): 47.7 µM

SMILES: C[C@]12CCC(=O)CC1=CC[C@@H]1[C@@H]2CC[C@]2(C)C(n3cnc4ccccc43)=CC[C@@H]12
- GI50 (LNCaP [5]): 16 µM
